The experiment addresses T1, RsTSPO WT (Cereibacter sphaeroides, UniProt Q9RFC8).
T1 sequence (Q9RFC8 1-158): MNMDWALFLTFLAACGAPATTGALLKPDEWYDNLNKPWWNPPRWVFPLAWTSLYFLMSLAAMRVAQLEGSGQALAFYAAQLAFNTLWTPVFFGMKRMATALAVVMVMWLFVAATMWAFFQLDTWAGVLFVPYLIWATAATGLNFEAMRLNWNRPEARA
Description: tryptophan fluorescence quenching titration, Hill fit. The class given is binding. The method in brief:
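Purified wild-type Rhodobacter sphaeroides TSPO, 2.5 uM in 20mM Tris pH 8.0, 150mM NaCl, 0.20% DM, 2mM TCEP, titrated at room temperature with increasing amounts of test compound in DMSO. Emission scanned 290–400 nm, excitation 285 nm. Ligand, buffer and solvent absorption/emission controls run. Kd from Hill-equation fit of the quenching curve.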

Regarding `Nc1ccccc1C(=O)C[C@H](N)C(=O)O` [Kynurenine], the dissociation constant Kd is 172 ± 11 µM.

Source of the values: article PMC10330775 (Experimental cell research, 2023).
